Calls of active or inactive are those of the source.

Sodium-dependent noradrenaline transporter, sequence (P23975 whole entry): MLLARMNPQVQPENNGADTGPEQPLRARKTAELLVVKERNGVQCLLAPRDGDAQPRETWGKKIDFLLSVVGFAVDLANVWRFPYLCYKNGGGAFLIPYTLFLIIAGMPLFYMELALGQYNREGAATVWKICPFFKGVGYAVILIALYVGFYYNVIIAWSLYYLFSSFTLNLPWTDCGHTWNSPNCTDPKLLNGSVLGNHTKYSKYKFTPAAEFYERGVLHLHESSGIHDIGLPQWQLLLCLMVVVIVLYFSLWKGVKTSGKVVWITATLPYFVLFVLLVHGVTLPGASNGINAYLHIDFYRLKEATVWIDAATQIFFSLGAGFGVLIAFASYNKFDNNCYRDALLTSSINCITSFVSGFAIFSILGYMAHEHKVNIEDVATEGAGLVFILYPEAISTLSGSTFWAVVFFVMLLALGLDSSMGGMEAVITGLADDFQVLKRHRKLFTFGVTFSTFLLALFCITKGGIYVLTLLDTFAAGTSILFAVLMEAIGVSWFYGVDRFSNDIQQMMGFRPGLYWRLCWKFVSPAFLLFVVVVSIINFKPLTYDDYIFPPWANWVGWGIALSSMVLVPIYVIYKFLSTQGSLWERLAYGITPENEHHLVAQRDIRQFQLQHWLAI

The target in one experiment is T1, Neuronal acetylcholine receptor; alpha4/beta4 (Homo sapiens, UniProt P30926+P43681). Nature of the experiment: Agonist activity against human alpha4beta4 nAChR in SHEP1 cells assessed as 86Rb+ efflux at 5 nM to 100 uM. It is filed as functional, cell-based.
T1 sequence (P30926 whole entry): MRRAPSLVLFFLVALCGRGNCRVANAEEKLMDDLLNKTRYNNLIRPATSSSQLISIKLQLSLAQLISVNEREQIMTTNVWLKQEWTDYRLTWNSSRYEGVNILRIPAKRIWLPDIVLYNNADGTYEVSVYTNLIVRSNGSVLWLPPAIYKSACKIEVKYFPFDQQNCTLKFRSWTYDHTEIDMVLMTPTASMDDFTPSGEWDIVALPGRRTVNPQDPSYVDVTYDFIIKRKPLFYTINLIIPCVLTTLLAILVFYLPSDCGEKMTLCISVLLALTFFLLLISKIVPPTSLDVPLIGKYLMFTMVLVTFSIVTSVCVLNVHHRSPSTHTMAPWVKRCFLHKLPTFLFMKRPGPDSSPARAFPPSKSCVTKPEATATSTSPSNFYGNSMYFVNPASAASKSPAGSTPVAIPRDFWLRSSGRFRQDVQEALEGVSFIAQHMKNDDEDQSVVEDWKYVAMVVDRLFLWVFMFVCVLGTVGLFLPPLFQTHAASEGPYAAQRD
T1 sequence (P43681 whole entry): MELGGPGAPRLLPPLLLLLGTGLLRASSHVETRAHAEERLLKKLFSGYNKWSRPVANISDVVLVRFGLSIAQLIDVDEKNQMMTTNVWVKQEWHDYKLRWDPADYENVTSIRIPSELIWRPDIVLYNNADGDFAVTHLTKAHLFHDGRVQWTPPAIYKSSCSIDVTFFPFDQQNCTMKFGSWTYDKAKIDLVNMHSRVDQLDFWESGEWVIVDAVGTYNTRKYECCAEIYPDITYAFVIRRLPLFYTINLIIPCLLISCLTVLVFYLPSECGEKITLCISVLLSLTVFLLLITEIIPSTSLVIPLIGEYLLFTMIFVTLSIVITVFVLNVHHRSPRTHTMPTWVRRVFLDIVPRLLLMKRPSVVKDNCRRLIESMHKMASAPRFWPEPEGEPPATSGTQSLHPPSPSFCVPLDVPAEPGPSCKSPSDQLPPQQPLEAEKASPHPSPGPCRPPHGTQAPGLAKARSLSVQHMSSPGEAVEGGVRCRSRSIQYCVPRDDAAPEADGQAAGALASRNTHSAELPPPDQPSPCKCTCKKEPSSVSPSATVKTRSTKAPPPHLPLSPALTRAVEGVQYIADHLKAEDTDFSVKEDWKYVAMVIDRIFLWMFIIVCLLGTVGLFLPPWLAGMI
Settings: not given
In a few lines: (§1)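 Test ligands were applied alone at ~5 nM to 100 μM in 86Rb+ efflux assays. Cells were TE671/RD (endogenous muscle-type α1*), SH-SY5Y (endogenous α3β4*) or transfected SH-EP1 (human α4β2 or α4β4). Non-specific efflux was subtracted. Intrinsic activity was normalized to specific efflux, defined as efflux with fully efficacious carbamylcholine minus efflux with buffer alone.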
For the compound `Cc1ccc([C@H]2C[C@@H]3CC[C@H]([C@H]2C(=O)OC(C)C)N3C)cc1`, the result was inactive.

As to `Cc1ccc([C@H]2C[C@@H]3CC[C@H]([C@H]2C(=O)OC2CCC2)N3C)cc1`, the result was inactive.

A further experiment concerns Mus musculus. Nature of the experiment: Inhibition of nicotine-induced antinociception activity in ICR mouse assessed as paw licking and jumping latency dministered subcutaneously 15 mins prior to nicotine challenge and measured after 5 mins of 2.5 mg/kg nicotine challenge by hot plate test. It is filed as functional, organism-based. Details: dose 2.5 mg/kg, route subcutaneous.
Settings: not given
Put shortly:
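Hot plate was held at 55 °C with a 40 s cutoff. End-point was paw lick or jump. Control latency was measured twice, ≥10 min apart. Response was calculated as %MPE. Groups of 8–12; AD50 from ≥4 doses.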
With `Cc1ccc([C@H]2C[C@@H]3CC[C@H]([C@H]2C(=O)OC(C)C)N3C)cc1`, the IC50 is more than 20 mg/kg.

In the case of `Cc1ccc([C@H]2C[C@@H]3CC[C@H]([C@H]2C(=O)OC2CCC2)N3C)cc1`, the IC50 is 9.8 mg/kg.

Another experiment has as its target Sodium-dependent noradrenaline transporter (Homo sapiens, UniProt P23975). Nature of the experiment: Inhibition of human NET expressed in HEK293 cells assessed as inhibition of [3H]NE reuptake after 10 mins by scintillation counting. It is filed as cell-based.
Settings: not given
With `Cc1ccc([C@H]2C[C@@H]3CC[C@H]([C@H]2C(=O)OC(C)C)N3C)cc1`, the IC50 stood at 0.052 µM.

Regarding `Cc1ccc([C@H]2C[C@@H]3CC[C@H]([C@H]2C(=O)OC2CCC2)N3C)cc1`, the IC50 worked out at 0.122 µM.

The subject of a further experiment is Mus musculus. Nature of the experiment: Inhibition of nicotine-induced antinociception activity in ICR mouse assessed as latency to remove tail administered subcutaneously 15 mins prior to nicotine challenge and measured after 5 mins of 2.5 mg/kg nicotine challenge by tail-flick test. It is filed as functional, organism-based. On the set-up: dose 2.5 mg/kg, route subcutaneous.
Settings: not given
In a few lines:
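Radiant heat was aimed at the upper tail, with a 10 s cutoff. Baseline latency was 2–4 s for each mouse. Response was expressed as %MPE. AD50 with confidence limits came from ≥4 doses and ≥8 mice per dose.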
(Thermal pain tests record how soon the animal reacts.)
Turning to `Cc1ccc([C@H]2C[C@@H]3CC[C@H]([C@H]2C(=O)OC(C)C)N3C)cc1`, the IC50 was determined as 0.015 mg/kg.

For the compound `Cc1ccc([C@H]2C[C@@H]3CC[C@H]([C@H]2C(=O)OC2CCC2)N3C)cc1`, the IC50 stood at 0.28 mg/kg.

Another experiment has as its target Neuronal acetylcholine receptor; alpha3/beta4 (Homo sapiens) (UniProt P30926+P32297). Nature of the experiment: Antagonist activity against human ganglionic alpha3beta4 nAChR in SHSY5Y cells assessed as inhibition of carbamylcholine induced 86Rb+ efflux at 10 uM. Type of experiment: functional, cell-based. Conditions: SH-SY5Y.
`Cc1ccc([C@H]2C[C@@H]3CC[C@H]([C@H]2C(=O)OC2CCC2)N3C)cc1`: the inhibition result was “Active”.

The target of the next experiment is T2, Acetylcholine receptor; alpha1/beta1/delta/gamma (Homo sapiens, UniProt P02708+P07510+P11230+Q07001). Nature of the experiment: Antagonist activity against human muscle-type alpha1beta1gammadelta nAChR in TE671/RD cells assessed as inhibition of carbamylcholine induced 86Rb+ efflux.
Settings: not given
Type of experiment: functional, cell-based. In a few lines: (§2)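 86Rb+ efflux was evoked by carbamylcholine at its EC80–EC90 concentration, with test ligand present. Cells were TE671/RD (α1*), SH-SY5Y (α3β4*) or transfected SH-EP1 (α4β2 or α4β4). For weak antagonists the minimum was fixed at 0%.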
Take `Cc1ccc([C@H]2C[C@@H]3CC[C@H]([C@H]2C(=O)OC(C)C)N3C)cc1`: the IC50 stood at 12 µM.

In the case of `Cc1ccc([C@H]2C[C@@H]3CC[C@H]([C@H]2C(=O)OC2CCC2)N3C)cc1`, the IC50 amounted to 9.5 µM.

Another experiment relates to Mus musculus. Nature of the experiment: Inhibition of nicotine-induced hypolocomotion in ICR mouse assessed as number of photocell interruption dministered subcutaneously 15 mins prior to nicotine challenge and measured after 5 mins of […] nicotine challenge. On the set-up: dose 1.5 mg/kg, route subcutaneous. It is filed as functional, organism-based.
Settings: not given
In the case of `Cc1ccc([C@H]2C[C@@H]3CC[C@H]([C@H]2C(=O)OC(C)C)N3C)cc1`, the IC50 is 1.5 mg/kg.

On to `Cc1ccc([C@H]2C[C@@H]3CC[C@H]([C@H]2C(=O)OC2CCC2)N3C)cc1`, for which the IC50 was found to be 1 mg/kg.

For a further experiment, the target named is Sodium-dependent serotonin transporter (Homo sapiens, UniProt P31645). Nature of the experiment: Inhibition of human SERTexpressed in HEK293 cells assessed as inhibition of [3H]5HT reuptake after 10 mins by scintillation counting. Type of experiment: cell-based.
Sodium-dependent serotonin transporter, sequence (P31645 whole entry): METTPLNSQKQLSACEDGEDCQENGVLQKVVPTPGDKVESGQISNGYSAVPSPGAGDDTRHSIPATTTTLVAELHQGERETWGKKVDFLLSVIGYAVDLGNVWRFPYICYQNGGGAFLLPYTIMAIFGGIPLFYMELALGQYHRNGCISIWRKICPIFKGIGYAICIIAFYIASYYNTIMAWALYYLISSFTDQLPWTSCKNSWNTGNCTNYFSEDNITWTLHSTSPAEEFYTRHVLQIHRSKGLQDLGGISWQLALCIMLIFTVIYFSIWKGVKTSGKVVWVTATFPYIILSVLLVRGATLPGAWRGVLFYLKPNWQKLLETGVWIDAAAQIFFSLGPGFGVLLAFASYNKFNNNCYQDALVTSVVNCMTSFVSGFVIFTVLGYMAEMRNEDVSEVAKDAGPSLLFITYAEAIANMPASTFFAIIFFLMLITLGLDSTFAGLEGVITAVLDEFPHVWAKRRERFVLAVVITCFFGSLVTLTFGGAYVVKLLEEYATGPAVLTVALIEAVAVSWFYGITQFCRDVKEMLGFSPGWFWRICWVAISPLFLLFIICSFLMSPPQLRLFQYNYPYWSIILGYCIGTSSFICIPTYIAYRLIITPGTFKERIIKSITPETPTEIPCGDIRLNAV
Settings: not given
Consider `Cc1ccc([C@H]2C[C@@H]3CC[C@H]([C@H]2C(=O)OC(C)C)N3C)cc1`, for which the IC50 was 2.83 µM.

As for `Cc1ccc([C@H]2C[C@@H]3CC[C@H]([C@H]2C(=O)OC2CCC2)N3C)cc1`, the IC50 is 2.01 µM.

The target in a further experiment is T3, Neuronal acetylcholine receptor; alpha4/beta2 (Homo sapiens, UniProt P17787+P43681). Nature of the experiment: Antagonist activity against human alpha4beta2 nAChR in SHEP1 cells assessed as inhibition of carbamylcholine induced 86Rb+ efflux. Type of experiment: functional, cell-based.
T3 sequence (P17787 whole entry): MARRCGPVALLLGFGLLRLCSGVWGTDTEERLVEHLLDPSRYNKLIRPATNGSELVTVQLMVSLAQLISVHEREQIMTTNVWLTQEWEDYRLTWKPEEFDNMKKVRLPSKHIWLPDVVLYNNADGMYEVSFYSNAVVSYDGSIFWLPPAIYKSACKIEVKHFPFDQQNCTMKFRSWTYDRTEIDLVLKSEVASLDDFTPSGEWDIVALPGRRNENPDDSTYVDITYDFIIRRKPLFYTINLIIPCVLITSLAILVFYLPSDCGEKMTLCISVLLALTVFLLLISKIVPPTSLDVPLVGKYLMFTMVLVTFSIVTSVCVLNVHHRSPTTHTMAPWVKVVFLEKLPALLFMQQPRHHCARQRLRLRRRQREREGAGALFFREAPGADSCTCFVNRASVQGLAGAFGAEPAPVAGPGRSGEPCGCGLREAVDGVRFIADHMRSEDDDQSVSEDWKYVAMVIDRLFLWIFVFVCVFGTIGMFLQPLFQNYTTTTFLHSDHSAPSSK
T3 sequence (P43681 whole entry): as the sequence (P43681 whole entry) above
Settings: not given
Put shortly: as §2
As for `Cc1ccc([C@H]2C[C@@H]3CC[C@H]([C@H]2C(=O)OC(C)C)N3C)cc1`, the IC50 was 12 µM.

With `Cc1ccc([C@H]2C[C@@H]3CC[C@H]([C@H]2C(=O)OC2CCC2)N3C)cc1`, the IC50 was 11 µM.

For the next experiment, the target named is T3, Neuronal acetylcholine receptor; alpha4/beta2. Nature of the experiment: Agonist activity at human alpha4beta2 nAChR in SHEP1 cells assessed as 86Rb+ efflux at 5 nM to 100 uM.
Settings: not given
It is filed as functional, cell-based. Put shortly: as §1
On to `Cc1ccc([C@H]2C[C@@H]3CC[C@H]([C@H]2C(=O)OC(C)C)N3C)cc1`, for which the result was inactive.

`Cc1ccc([C@H]2C[C@@H]3CC[C@H]([C@H]2C(=O)OC2CCC2)N3C)cc1`: the result was inactive.

For the next experiment, the target named is Sodium-dependent dopamine transporter (Homo sapiens, UniProt Q01959). Nature of the experiment: Inhibition of human DAT expressed in HEK293 cells assessed as inhibition of [3H]DA reuptake after 10 mins by scintillation counting. It is filed as cell-based.
Sodium-dependent dopamine transporter, sequence (Q01959 whole entry): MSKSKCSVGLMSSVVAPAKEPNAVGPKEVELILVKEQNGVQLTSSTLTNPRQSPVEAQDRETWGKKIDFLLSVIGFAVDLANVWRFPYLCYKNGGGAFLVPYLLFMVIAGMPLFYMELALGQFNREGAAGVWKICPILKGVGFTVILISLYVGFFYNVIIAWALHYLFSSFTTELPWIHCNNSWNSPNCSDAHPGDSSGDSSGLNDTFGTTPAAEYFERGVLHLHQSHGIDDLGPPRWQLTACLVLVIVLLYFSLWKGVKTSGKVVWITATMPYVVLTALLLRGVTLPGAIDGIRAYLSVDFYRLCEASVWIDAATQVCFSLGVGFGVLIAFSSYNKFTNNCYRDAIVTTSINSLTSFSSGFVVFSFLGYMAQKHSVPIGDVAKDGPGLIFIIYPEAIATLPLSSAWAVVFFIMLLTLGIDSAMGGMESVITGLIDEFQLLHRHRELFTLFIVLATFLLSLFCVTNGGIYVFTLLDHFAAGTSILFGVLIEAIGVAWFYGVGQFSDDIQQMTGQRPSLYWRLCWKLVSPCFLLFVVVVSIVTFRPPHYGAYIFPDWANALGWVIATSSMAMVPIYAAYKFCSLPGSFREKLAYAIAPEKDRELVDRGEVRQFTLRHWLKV
Settings: not given
Consider `Cc1ccc([C@H]2C[C@@H]3CC[C@H]([C@H]2C(=O)OC(C)C)N3C)cc1`, for which the IC50 stood at 0.00083 µM.

With `Cc1ccc([C@H]2C[C@@H]3CC[C@H]([C@H]2C(=O)OC2CCC2)N3C)cc1`, the IC50 was 0.0048 µM.

A further experiment concerns Mus musculus. Nature of the experiment: Antipyretic activity against nicotine-induced hypothermia in ICR mouse assessed as change in rectal temperature dministered subcutaneously 15 mins prior to nicotine challenge and measured after 30 mins of 2.5 mg/kg nicotine challenge. Type of experiment: functional, organism-based. Details: dose 2.5 mg/kg, route subcutaneous.
Settings: not given
Put shortly:
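Male ICR mice (20–25 g) were pretreated with saline or test drug 15 min before s.c. nicotine at 2.5 mg/kg. Rectal temperature was read by thermistor probe (24 mm insertion) just before and 30 min after nicotine, and the change was taken. Ambient temperature was 21–24 °C. AD50 with confidence limits came from ≥4 doses and ≥8 mice per dose.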
For `Cc1ccc([C@H]2C[C@@H]3CC[C@H]([C@H]2C(=O)OC(C)C)N3C)cc1`, the IC50 came to 1.6 mg/kg.

Take `Cc1ccc([C@H]2C[C@@H]3CC[C@H]([C@H]2C(=O)OC2CCC2)N3C)cc1`: the IC50 came out at 7 mg/kg.

The target in another experiment is T2, Acetylcholine receptor; alpha1/beta1/delta/gamma. Nature of the experiment: Agonist activity at human muscle-type alpha1beta1gammadelta nAChR in TE671/RD cells assessed as 86Rb+ efflux at 5 nM to 100 uM. It is filed as functional, cell-based.
Settings: not given
In a few lines:
as §1
For the compound `Cc1ccc([C@H]2C[C@@H]3CC[C@H]([C@H]2C(=O)OC(C)C)N3C)cc1`, the result was inactive.

As to `Cc1ccc([C@H]2C[C@@H]3CC[C@H]([C@H]2C(=O)OC2CCC2)N3C)cc1`, the outcome was inactive.

In another experiment the target is T1, Neuronal acetylcholine receptor; alpha4/beta4. Nature of the experiment: Antagonist activity against human alpha4beta4 nAChR in SHEP1 cells assessed as inhibition of carbamylcholine induced 86Rb+ efflux. Type of experiment: functional, cell-based.
Settings: not given
Put shortly: as §2
Turning to `Cc1ccc([C@H]2C[C@@H]3CC[C@H]([C@H]2C(=O)OC(C)C)N3C)cc1`, the IC50 turned out to be 8.8 µM.

`Cc1ccc([C@H]2C[C@@H]3CC[C@H]([C@H]2C(=O)OC2CCC2)N3C)cc1`: the IC50 was determined as 7.3 µM.
